According to ChEMBL document CHEMBL1148106, “Potent cytotoxic lignans from Justicia procumbens and their effects on nitric oxide and tumor necrosis factor-alpha production in mouse macrophages” (J Nat Prod, 2002):
≈ marks a conversion by molar mass, not a printed value. Numbered stars: 1 amine (or outer) side, 2 acyl side, 3 side chain; on linkers, the order of the positions; unused ones are H or OH. Bridge positions count the residues as written; N and C are the ends. Square brackets hold non-standard residues; d marks the D form. Peptide text beside a SMILES is read from it. I, II: the chains in the order shown. Actinocin(1to9) = Cc1c2oc3c(C)ccc(C(=O)[*:2])c3nc-2c(C(=O)[*:1])c(N)c1=O; NMeV = CN[C@H](C(=O)O)C(C)C; Sar = CNCC(=O)O

Tests used:
RAW264.7 [1] = assay: Antiinflammatory activity in LPS-stimulated mouse RAW264.7 cells assessed as effect on TNFalpha formation at 30 uM pretreated 1 hr before LPS challenge measured after 24 hrs; format: functional
Outline: (§1)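 Medium from RAW 264.7 macrophages (2 × 10⁵ cells/well, adhered overnight) pretreated 1 h at 37 °C with drug or 0.5% DMSO vehicle and then given 1 µg/mL LPS (E. coli 0111:B4) for 24 h. Supernatant stored at -70 °C, and TNF-α quantified by ELISA kit per manufacturer. Mean ± SEM, n = 3.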

[2] = Cytotoxicity against mouse 212 cells by MTT assay; format: functional; details: read-out: ED50 (the source's name)
Outline: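 Ha-ras-inducible NIH/3T3-derived 212 cells maintained in MEM alpha with 10% FBS and antibiotics, with 10 mM HEPES pH 7.3 added for the assay. Seeded at (1-3) × 10³ cells/well, allowed 6 h to attach, then exposed to drug 6 days at 37 °C. MTT pulse 4 h, SDS/HCl lysis, absorbance at 550 nm. Cell death expressed as percent MTT inhibition.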

[3] = Cytotoxicity against human Hep3B cells by MTT assay; format: functional, Hep 3B2; details: read-out: ED50 (the source's name)
Outline: (§2)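 Human lines from ATCC grown in DMEM with 10% FBS, 2 mM L-glutamine, penicillin and streptomycin, plus 10 mM HEPES pH 7.3 for the assay. (1-3) × 10³ cells/well, 6 h attachment, then drug exposure for 6 days at 37 °C. MTT added for 4 h, cells lysed in 10% SDS/0.01 M HCl, A550 read. Death calculated as percent MTT inhibition.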

HepG2 = assay: Cytotoxicity against human HepG2 cells by MTT assay; format: functional; details: read-out: ED50 (the source's name); outline: as §2
HT-29 = assay: Cytotoxicity against human HT-29 cells by MTT assay; format: functional; details: read-out: ED50 (the source's name)
Outline: (§3)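 Cells grown in DMEM with 10% FBS plus antibiotics; assay medium supplemented with 10 mM HEPES pH 7.3, 37 °C CO2 incubator. (1-3) × 10³ cells/100 µL seeded, 6 h attachment, drug exposure 6 days. MTT added for 4 h at 37 °C, cells lysed in 10% SDS/0.01 M HCl, A550 read; cell death expressed as % MTT inhibition versus cell-only and medium-blank wells.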

RAW264.7 [4] = assay: Antiinflammatory activity in LPS-stimulated mouse RAW264.7 cells assessed as effect on NO production pretreated 1 hr before LPS challenge measured after 24 hrs; format: functional, cell-based
Outline: (§4)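 RAW 264.7 cells in DMEM with 10% FBS and antibiotics, 2 × 10⁵ cells/well, adhered overnight. Pretreated 1 h at 37 °C with drug or vehicle (final DMSO 0.5%), then stimulated with 1 µg/mL E. coli 0111:B4 LPS for 24 h. Medium nitrite measured by Griess reaction (sulfanilamide, HCl, naphthylethylenediamine, 10 min room temperature, A550) against a NaNO2 standard curve. Mean ± SEM, n = 3.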

Ca-Ski = assay: Cytotoxicity against human CaSKi cells by MTT assay; format: functional; details: read-out: ED50 (the source's name); outline: as §2
SiHa = assay: Cytotoxicity against human SiHa cells by MTT assay; format: functional; details: for EC50: Homo sapiens, SiHa, read-out: ED50 (the source's name); outline: as §2
RAW264.7 [5] = assay: Antiinflammatory activity in LPS-stimulated mouse RAW264.7 cells assessed as effect on TNFalpha formation pretreated 1 hr before LPS challenge measured after 24 hrs; format: functional, cell-based; outline: as §1
RAW264.7 [6] = assay: Antiinflammatory activity in LPS-stimulated mouse RAW264.7 cells assessed as effect on NO production at 10 uM pretreated 1 hr before LPS challenge measured after 24 hrs; format: functional; outline: as §4
RAW264.7 [7] = assay: Antiinflammatory activity in LPS-stimulated mouse RAW264.7 cells assessed as effect on NO production at 30 uM pretreated 1 hr before LPS challenge measured after 24 hrs; format: functional; outline: as §4
HCT-116 = assay: Cytotoxicity against human HCT116 cells by MTT assay; format: functional; details: read-out: ED50 (the source's name); outline: as §3
RAW264.7 [8] = assay: Antiinflammatory activity in LPS-stimulated mouse RAW264.7 cells assessed as effect on NO production at 1 uM pretreated 1 hr before LPS challenge measured after 24 hrs; format: functional; outline: as §4
RAW264.7 [9] = assay: Antiinflammatory activity in LPS-stimulated mouse RAW264.7 cells assessed as effect on TNFalpha formation at 0.3 uM pretreated 1 hr before LPS challenge measured after 24 hrs; format: functional; outline: as §1
MCF7 = assay: Cytotoxicity against human MCF7 cells by MTT assay; format: functional; details: read-out: ED50 (the source's name); outline: as §3
[10] = Cytotoxicity against human MCF7-ras cells by MTT assay; format: functional; details: read-out: ED50 (the source's name); outline: as §3
RAW264.7 [11] = assay: Antiinflammatory activity in LPS-stimulated mouse RAW264.7 cells assessed as effect on TNFalpha formation at 0.1 uM pretreated 1 hr before LPS challenge measured after 24 hrs; format: functional; outline: as §1
RAW264.7 [12] = assay: Antiinflammatory activity in LPS-stimulated mouse RAW264.7 cells assessed as effect on NO production at 0.3 uM pretreated 1 hr before LPS challenge measured after 24 hrs; format: functional; outline: as §4
RAW264.7 [13] = assay: Antiinflammatory activity in LPS-stimulated mouse RAW264.7 cells assessed as effect on NO production at 3 uM pretreated 1 hr before LPS challenge measured after 24 hrs; format: functional
Outline: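 RAW 264.7 cells at 2 × 10⁵ per well in DMEM/10% FBS, adhered overnight. Pretreated 1 h at 37 °C with drug or vehicle (DMSO fixed at 0.5% final), then LPS (E. coli 0111:B4) 1 µg/mL for 24 h. Medium nitrite measured by Griess reaction (10 min RT, A550) against NaNO2 standard curve; mean ± SEM, n = 3, compared with control.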

| SMILES | inhibition at 30 µM (RAW264.7 [1]) [%] | EC50 [2] [µg/mL] | EC50 [3] [µg/mL] | EC50 (HepG2) [µg/mL] | EC50 (HT-29) [µg/mL] | EC50 (HCT-116) [µg/mL] | also measured |
| --- | --- | --- | --- | --- | --- | --- | --- |
| COc1cc2c(O[C@@H]3OC[C@](O)(CO[C@@H]4OC[C@@H](O)[C@H](O)[C@H]4O)[C@H]3O[C@H]3OC[C@@H](O)[C@@H](O[C@@H]4OC[C@](O)(CO)[C@H]4O)[C@@H]3O)c3c(c(-c4ccc5c(c4)OCO5)c2cc1OC)C(=O)OC3 | -26 | – | – | – | – | – | – |
| COc1cc2c(O[C@@H]3OC[C@](O)(CO[C@@H]4OC[C@@H](O)[C@H](O)[C@H]4O)[C@H]3O[C@H]3OC[C@@H](O)[C@@H](O)[C@@H]3O)c3c(c(-c4ccc5c(c4)OCO5)c2cc1OC)C(=O)OC3 | 18.7 | – | – | – | – | – | – |
| COc1cc2c(O[C@@H]3OC[C@](O)(CO)[C@H]3O[C@H]3OC[C@@H](O)[C@@H](O)[C@@H]3O)c3c(c(-c4ccc5c(c4)OCO5)c2cc1OC)C(=O)OC3 | – | 3.1 (≈ 4.81 µM) | 3.1 (≈ 4.81 µM) | 3.9 (≈ 6.05 µM) | 6.7 (≈ 10.4 µM) | – | – |
| CC(=N)NCc1cccc(CN)c1 [1400W] | – | – | – | – | – | – | IC50 (RAW264.7 [4]): 3.1 µM |
| Cc1c2oc3c(C)ccc(C(=O)N[C@@H]4C(=O)N[C@H](C(C)C)C(=O)N5CCC[C@H]5C(=O)N(C)CC(=O)N(C)[C@@H](C(C)C)C(=O)O[C@@H]4C)c3nc-2c(C(=O)N[C@@H]2C(=O)N[C@H](C(C)C)C(=O)N3CCC[C@H]3C(=O)N(C)CC(=O)N(C)[C@@H](C(C)C)C(=O)O[C@@H]2C)c(N)c1=O [DACTINOMYCIN] (I: T[dV]P[Sar][NMeV] / II: T[dV]P[Sar][NMeV]; ester I:1-I:C, II:1-II:C; linker I:N-II:N via Actinocin(1to9)) | – | – | – | – | – | – | EC50 (Ca-Ski): 1.9 ng/mL (≈ 0.00151 µM); ED50 (SiHa): 8.1 ×10⁻⁴ ug/ml |
| C[C@@H]1C[C@H]2[C@@H]3CCC4=CC(=O)C=C[C@]4(C)[C@@]3(F)[C@@H](O)C[C@]2(C)[C@@]1(O)C(=O)CO [DEXAMETHASONE] | – | – | – | – | – | – | IC50 (RAW264.7 [5]): 700 nM |
| COc1cc2c(O)c3c(c(-c4ccc5c(c4)OCO5)c2cc1OC)C(=O)OC3 [DIPHYLLIN] | -22.2 | 2.7 (≈ 7.1 µM) | 3.6 (≈ 9.46 µM) | 0.4 (≈ 1.05 µM) | 2.5 (≈ 6.57 µM) | 0.8 (≈ 2.1 µM) | inhibition at 10 µM (RAW264.7 [6]): -28.4%; inhibition at 30 µM (RAW264.7 [7]): -0.5% |
| O=c1[nH]cc(F)c(=O)[nH]1 [FLUOROURACIL] | – | – | 0.0715 (≈ 0.55 µM) | 0.033 (≈ 0.254 µM) | 0.074 (≈ 0.569 µM) | 0.48 (≈ 3.69 µM) | – |
| COc1cc2c(OC)c3c(c(-c4ccc5c(c4)OCO5)c2cc1OC)C(=O)OC3 [JUSTICIDIN A] | – | 0.0227 (≈ 0.0576 µM) | 0.029 (≈ 0.0735 µM) | 0.02 (≈ 0.0507 µM) | – | – | inhibition at 1 µM (RAW264.7 [8]): 19.8%; inhibition at 0.3 µM (RAW264.7 [9]): -158%; EC50 (Ca-Ski): 3 ng/mL (≈ 0.00761 µM); EC50 (SiHa): 0.0074 µg/mL (≈ 0.0188 µM); EC50 (MCF7): 0.39 µg/mL (≈ 0.989 µM); EC50 [10]: 0.074 µg/mL (≈ 0.188 µM); inhibition at 0.1 µM (RAW264.7 [11]): -6%; inhibition at 0.3 µM (RAW264.7 [12]): 20.3% |
| COc1cc2c(O[C@@H]3OC[C@](O)(CO)[C@H]3O)c3c(c(-c4ccc5c(c4)OCO5)c2cc1OC)C(=O)OC3 [TUBERCULATIN] | – | – | 0.014 (≈ 0.0273 µM) | 0.04 (≈ 0.0781 µM) | 0.29 (≈ 0.566 µM) | 0.28 (≈ 0.546 µM) | inhibition at 3 µM (RAW264.7 [13]): 16.9%; EC50 (SiHa): 0.12 µg/mL (≈ 0.234 µM); EC50 (MCF7): 0.97 µg/mL (≈ 1.89 µM); EC50 [10]: 0.09 µg/mL (≈ 0.176 µM) |
